Screening data deposited in PubChem by several laboratories.
SR-BI HDL uptake – inhibitors of mouse SR-BI mediated HDL lipid uptake. Q61009. ldlA[mSR-BI] CHO cells, DiI-HDL uptake fluorescence, 3 h. inhibition, % at 12.5 µM. 0.96% of 320,000 active. AID 488896;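 active = mean replicate inhibition of at least 70% and a set share of replicates each scoring 70 or more; inconclusive = meets just one of the two criteria; inactive = fails both criteria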;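 also: 0% = median of neutral control wells and 100% = median of positive control wells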
Target sequence (Q61009 whole entry, looked up): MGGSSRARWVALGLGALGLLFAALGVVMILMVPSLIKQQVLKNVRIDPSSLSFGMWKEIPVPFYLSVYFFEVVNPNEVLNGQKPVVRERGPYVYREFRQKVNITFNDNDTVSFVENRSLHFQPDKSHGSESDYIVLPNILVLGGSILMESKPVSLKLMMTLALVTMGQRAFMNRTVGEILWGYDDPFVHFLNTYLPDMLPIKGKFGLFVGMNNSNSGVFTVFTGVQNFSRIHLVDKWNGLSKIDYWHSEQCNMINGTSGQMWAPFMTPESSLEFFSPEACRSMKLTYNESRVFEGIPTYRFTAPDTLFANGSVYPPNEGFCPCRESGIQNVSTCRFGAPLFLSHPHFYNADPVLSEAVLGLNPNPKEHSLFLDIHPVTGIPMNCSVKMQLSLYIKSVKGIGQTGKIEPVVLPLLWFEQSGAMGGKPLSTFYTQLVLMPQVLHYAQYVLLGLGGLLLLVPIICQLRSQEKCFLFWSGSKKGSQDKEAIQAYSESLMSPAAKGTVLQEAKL
CAL PDZ FP-1 – inhibitors of human CAL PDZ peptide binding; 0.02% of 330,000 active; Q9HD26; purified CAL PDZ, TMR-peptide fluorescence polarization, 1 h; inhibition, % at 20 µM;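 active = highest replicate inhibition of at least 40%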;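 also: plate controls were DMSO neutral control wells for no effect and unlabeled competitor peptide control wells for full effect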
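System: purified tagged CAL PDZ domain construct (CerCALP). Schedule: 1 h incubation at room temperature before polarization reading. Medium: 25 mM sodium phosphate pH 7.4, 150 mM NaCl, TCEP, IgG, Thesit. Read-out: percent inhibition from loss of millipolarization. Measured by: FP readout, S and P plane fluorescence. Probe or stimulus: fluorescent TMR peptide probe.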
ATG4B inhibitor – ATG4B (human) cysteine protease inhibition; inhibition, % at 8.33 µM; Q9Y4P1; AID 504462; ATG4B cleavage of LC3-PLA2, NBD-HPC fluorescence, 1 h; 0.51% of 340,000 active; in the data active = inhibition above about 40%
SR-BI DiI-HDL act – SR-BI HDL lipid transfer activation. CHO ldlA[mSR-BI] cells, DiI-HDL uptake fluorescence, 3 h; 100 = double the neutral-control signal. activation, % at 12.5 µM. 0.096% of 320,000 active;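 active = mean replicate activation of at least 60% and every replicate at or above 60%; inconclusive = mean or all-replicate condition met, but not both; inactive = mean below 60% and not all replicates reaching 60%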;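 also: 0% = median plate neutral-control signal and 100% = twice that signal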
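System: LDL receptor-deficient CHO ldlA cells overexpressing murine SR-BI | Timing: 3 h uptake period with compound, 37 °C | Medium: HEPES-buffered (25 mM, pH 7.4) F12 plus 0.5% BSA | Dosing: Single-point compound dose | Signal: Bottom-read fluorescence, 550/595 nm | Read-out: Retained DiI signal reflecting DiI-HDL uptake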
CAL PDZ FP-2 – CAL PDZ (human) peptide binding inhibition; Q9HD26; purified CAL PDZ, TMR-peptide fluorescence polarization, 1 h; inhibition, % at 24.9 µM; 0.92% of 300,000 active; AID 602252;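 active = mean inhibition of at least 30% with at least half of replicates also reaching 30%; inconclusive = no clear call, values can overlap the other calls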;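 also: 0% = DMSO neutral control and 100% = excess unlabeled competitor peptide PRC23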
Numbers without * were called inactive; u = inconclusive; x = no result shown. Shown are actives, neighbours in structure and some others; about 2.3% of the full set was active somewhere.

SMILES	SR-BI HDL uptake	CAL PDZ FP-1	ATG4B inhibitor	SR-BI DiI-HDL act	CAL PDZ FP-2
CC1CCN(C(=O)COC(=O)Cn2cnc3c2c(=O)n(C)c(=O)n3C)CC1	-5	-1	1	5	-3
O=C(c1ccncc1)N1N=C(c2ccc(Cl)cc2)CC1c1ccccc1O (stereo not given)	82*	-3	3	-82	-3
COc1cccc(NC(=S)Nc2cc(C)cc(C)n2)c1	-19	0	-7	19	0
COc1ccc(-n2cc(-c3ccccc3)c3c(N4CC(C)OC(C)C4)ncnc32)cc1 (stereo not given)	76*	0	2	-76	2
NC(=S)NN=C(c1ccc(F)cc1)C1CC1	90*	-1	1	-90	-5
Cc1nn(-c2ccccc2)c(N2CCCC2)c1/C=N/NC(=S)Nc1cc(C(F)(F)F)ccc1Cl	86*	-1	-6	-86	x
COc1ccc(C2/C=C\CC(NC(=O)OCC3c4ccccc4-c4ccccc43)CC(=O)N2Cc2ccccc2F)cc1 (stereo not given)	29	0	8	-29	1
Cn1nc(C(F)(F)F)c2cc(C(=O)Nc3ccc(F)c(Cl)c3)sc21	u	-4	1	-73	-4
CC(=O)c1ccc(NC(=O)c2noc3c2CCC3)cc1	-5	x	1	5	68*
COc1ccc(CCNC(=O)CN2C(=O)NC3(CCOc4ccccc43)C2=O)cc1 (stereo not given)	-25	-1	-2	25	0
CCc1ccc2oc(-c3ccc(OC)cc3)cc(=Nc3c(C)n(C)n(-c4ccccc4)c3=O)c2c1	60	-2	11	-60	x
COc1ccc(Nc2nnc(-c3ccc(C(N)=O)cc3)c3ccccc23)cc1	66	0	5	-66	x
CSCC(O)Cn1ncc2ccccc2c1=O (stereo not given)	0	-1	-9	0	31*
COc1ccc(-c2oc3ccc(-c4cc(OC)c(OC)c(OC)c4)cc3c2C(=O)c2ccc(OC)nc2)cc1	44	-1	1	-44	-3
Cc1ccc(/C=N/Nc2cc(C)nc(N3CCOCC3)n2)cc1	0	-1	-8	0	-5
COc1ccc(NC(=O)COC(=O)Cc2coc3cc(OC)ccc23)c(OC)c1	14	0	-6	-14	-10
COc1cccc(/C=N/Nc2ccc(C(=O)O)cc2)c1O	-22	-1	-3	22	0
Cc1ccc(-c2nn3c(C)nnc3s2)cc1NC(=O)c1ccc(-c2ccc(Cl)cc2Cl)o1	79*	-3	-2	-79	-4
CC1CCN(c2nc(-c3ccncc3)nc3ccccc23)CC1	80*	-2	12	-80	-2
O=S(=O)(c1ccccc1)N1N=C(c2ccccc2)CC1c1ccccc1 (stereo not given)	-17	-1	6	17	45*
N=c1n(CCN2CCOCC2)c2ccccc2n1CC(=O)c1cccc([N+](=O)[O-])c1	77*	2	-9	-77	-3
O=C(Nc1ccccc1F)c1ccc(CN2CCc3ccccc3C2)cc1	15	x	17	-15	132*
COC(=O)c1cc2ccccc2c([N+](=O)[O-])c1O	-36	0	-1	36	108*
COc1ccc(-c2ccnc3[nH]n(-c4ccccc4)c(=O)c23)cc1	1	-1	-4	-1	60*
N#Cc1nccnc1S(=O)(=O)c1cccs1	x	x	4	x	x
SMILES	SR-BI HDL uptake	CAL PDZ FP-1	ATG4B inhibitor	SR-BI DiI-HDL act	CAL PDZ FP-2
Cc1ccccc1Oc1ccc2c(c1)[C@@H]1C[C@H]3[C@@H](C(=O)N1CC2)[C@H](C)ON3C	3	0	0	-3	-7
CCOc1cc(NC(=S)Nc2ccccc2)c(OCC)cc1NC(=O)c1ccc(OC)cc1	89*	0	4	-89	5
CCOC(=O)c1sc(NN=C(C(=O)OC)C(=O)OC)c(C(=O)OCC)c1C	74*	0	-12	-74	-1
COc1ccc(-c2csc(=NCCO)n2-c2ccccc2)cc1	-3	-1	-10	3	62*
CSc1ccccc1OCc1cc(C(=O)NCCn2nc(C)cc2C)no1	72*	-3	8	-72	-5
Cc1ccc(NC(=O)c2cc(C)nc3ccccc23)cc1	18	-1	-6	-18	1
COc1ccc(OC)c(NC(=O)CCCNC(=O)Cn2cnc3sc(C)c(C)c3c2=O)c1	77*	-2	3	-77	-1
O=C1C=C(c2ccc(F)cc2OCc2ccccc2)C[C@@H](c2ccc(F)cc2)C1	75*	-2	12	-75	-1
CN(C)C(=O)N1CCN(C(=O)N2CCOCC2)CC1	-75	-2	-3	75*	-7
CCN(CC)S(=O)(=O)c1ccc(C(=O)NCCc2cc3c(OC)ccc(OC)c3[nH]c2=O)cc1	89*	1	-13	-89	0
COc1ccccc1CNC(=O)C(=O)c1cn(CC(=O)N2CCCC2)c2ccccc12	78*	-3	-5	x	-1
O=C(NNC(=O)c1cc2ccccc2o1)c1ccncc1	-15	0	-8	15	-2
Cc1ccc(F)cc1NC(=O)CCc1c(C)nn(-c2ccc(N3CCCCC3)nn2)c1C	81*	-2	-5	-81	3
Cc1onc(-c2ccccc2)c1C(=O)NC(=S)NNC(=O)c1ccccc1O	117*	1	-3	-117	-1
COc1cccc(NS(=O)(=O)NC(=O)c2cn(C)c3ccccc23)c1	-9	-1	1	9	-3
CC(C)Nc1nnc(SCC(=O)N2CCN(C(=O)c3ccco3)CC2)s1	-1	-1	-9	1	x
Cc1sc(NC(=O)c2sc3nc4c(C)cccc4cc3c2N)c(C#N)c1C	90*	-2	-1	-90	-2
C=C(C)C(=O)Nc1cccnc1Oc1ccc(F)cc1	15	0	2	-15	112*
Oc1ccc(N=Nc2c(O)ccc3ccccc23)cc1	70	1	4	-70	-3
CCOc1cc(C(=O)Nc2ccc3c(c2)OCO3)ccc1OC(F)F	89*	-2	1	-89	-2
